Calls of active or inactive are those of the source. The calls are words filed in the database; no cut-off is given here.

In test [1] the target is DNA damage-inducible transcript 3 protein (Rattus norvegicus) (UniProt Q62857). Description: Inhibition of endoplasmic reticulum stress-induced CHOP activity in rat INS-1 cells assessed as suppression of tunicamycin-induced PARP cleavage at 20 uM after 2 to 24 hrs by Western blot method. Type of test: cell-based. To be noted: INS1. In short, it runs like this: (§1)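 INS-1 cells seeded at 8 × 10⁵ per 60-mm dish and treated with or without compound, with or without Tm, for the indicated times. Lysates (20 μg protein) were run on 7% SDS-PAGE and blotted with anti-caspase-3 and anti-PARP (1:1000) to detect cleavage. α-Tubulin served as loading control.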
Chain of DNA damage-inducible transcript 3 protein (Rattus norvegicus) (Q62857 whole entry): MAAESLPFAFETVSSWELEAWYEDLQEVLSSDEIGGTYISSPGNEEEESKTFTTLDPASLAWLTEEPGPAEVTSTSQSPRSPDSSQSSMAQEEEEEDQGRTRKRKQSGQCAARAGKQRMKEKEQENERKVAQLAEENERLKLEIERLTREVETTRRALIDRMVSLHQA

Test [2] in a line: Cytoprotective activity against endoplasmic reticulum stress-induced cell death in tunicamycin-treated CHOP knock out C57BL/6 mouse primary pancreatic islet beta cells assessed as DNA fragmentation at 10 uM after 24 hrs by TUNEL assay (reference value: 18.7%). The class given is functional. In short, it runs like this:
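Primary islet cells isolated from CHOP−/− knockout mice (age-matched males), cultured in CMRL-1066 with 10% FBS, treated with compound (10 μM) plus tunicamycin (1 μg/ml) for 24 h. Cells fixed in 4% paraformaldehyde, permeabilized with 0.1% Triton X-100 in 0.1% sodium citrate, TUNEL stained (1 h, 37°C), co-stained for insulin and DAPI; % TUNEL+ insulin+ cells counted, five wells, islets from 3 mice.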

In test [3] the target is DNA damage-inducible transcript 3 protein (Mus musculus) (UniProt P35639). Description: Inhibition of endoplasmic reticulum stress-induced CHOP activity in tunicamycin-treated C57BL/6 mouse primary pancreatic islet beta cells assessed as DNA fragmentation at 10 uM after 24 hrs by TUNEL assay (reference value: 40.4%). Also on record: scale not given: the % may be the effect or the level left. Put shortly: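 Primary islet cells from C57BL/6 mice were cultured in CMRL-1066/10% FBS and treated 24 h with Tm 1 μg/ml plus 10 μM compound or DMSO. Cells were fixed in 4% PFA, permeabilized in Triton/citrate, TUNEL-stained (1 h, 37°C), and co-stained for insulin and DAPI. TUNEL+ insulin+ cells were counted as mean ± SD of five wells (~50 islets, 3 mice).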
Chain of DNA damage-inducible transcript 3 protein (Mus musculus) (P35639 whole entry, the tested form may be a part): as the sequence (Q62857 whole entry) above, with A9T, F10L, A70T, S74R, D97E, A111P, A114P, L142Q counted along it

Test [4] addresses DNA damage-inducible transcript 3 protein (Rattus norvegicus) (UniProt Q62857). Description: Inhibition of endoplasmic reticulum stress-induced CHOP activity in rat INS-1 cells assessed as suppression of tunicamycin-induced caspase-3 cleavage at 20 uM after 2 to 24 hrs by Western blot method. The class given is cell-based. To be noted: INS1. Put shortly: as §1

In the case of `CCc1ccc(-n2nnc(C(=O)Nc3cccc(F)c3)c2C)cc1`, the inhibition entry in test [1] and in test [4] was “Active” throughout. Besides, the Activity came to 14.6% in test [2] and 9% in test [3].

The record behind these values is ChEMBL document CHEMBL3797120, “Identification of 1,2,3-triazole derivatives that protect pancreatic β cells against endoplasmic reticulum stress-mediated dysfunction and death through the inhibition of C/EBP-homologous protein expression” (Bioorg Med Chem, 2016).
